Common to all, as to type: functional
Assay [1] deals with Staphylococcus epidermidis. Kind of assay: Minimum inhibition concentration in vitro determined against Staphylococcus epidermidis 3519. The procedure, abridged:
(§1)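 Agar dilution on brain-heart infusion (BHI) agar with twofold dilutions from a 2000 µg/mL stock, giving final test concentrations of 200-0.005 µg/mL. Organisms were grown overnight in BHI broth at 36 °C, and about 10⁴ organisms were inoculated per plate. Plates were incubated 18 h at 36 °C. MIC was the lowest concentration with no visible growth.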

Assay [2] concerns Staphylococcus aureus. The assay can be described thus: Minimum inhibition concentration in vitro determined against Staphylococcus aureus CMX 686B. The procedure, abridged:
as §1

Another assay relates to Acinetobacter. Kind of assay: Minimum inhibition concentration in vitro determined against Acinetobacter sp CMX669. In outline: as §1
In assay [3] the test system is Pseudomonas aeruginosa. The assay can be described thus: Minimum inhibition concentration in vitro determined against Pseudomona aeruginosa 5007. In outline:
as §1

Another assay concerns Klebsiella aerogenes. The assay can be described thus: Minimum inhibition concentration in vitro determined against Enterobacteri aerogenes ATCC 13048. The procedure, abridged: as §1
In the next assay the test system is Klebsiella pneumoniae. Kind of assay: Minimum inhibition concentration in vitro determined against Klebsiella pneumoniae 8045. In outline: as §1
For assay [4], the system named is Pseudomonas aeruginosa. The assay can be described thus: Minimum inhibition concentration in vitro determined against Pseudomona aeruginosa K799/WT. In outline: as §1
The subject of assay [5] is Enterococcus faecium. Kind of assay: 0 Minimum inhibition concentration was determined against Streptococcus faecium ATCC 8043 (in vitro). The procedure, abridged: as §1
The next assay relates to Streptococcus pyogenes. The assay can be described thus: Minimum inhibition concentration in vitro determined against Streptococcus pyogenes 930. The procedure, abridged:
as §1

The subject of assay [6] is Escherichia coli. The assay can be described thus: Minimum inhibition concentration in vitro determined against Escherichia coli juhl. The procedure, abridged:
as §1

Assay [7] has as its system Staphylococcus aureus. The assay can be described thus: Minimum inhibition concentration in vitro determined against Staphylococcus aureus ATCC 6538P. The procedure, abridged:
as §1

Assay [8] deals with Enterococcus faecium. Kind of assay: Minimum inhibition concentration in vitro determined against Streptococcus faecium ATCC 8043. In outline:
as §1

The subject of assay [9] is Mus musculus. Kind of assay: In vivio inhibitory activity against Escherichia coli Juhl after subcutaneous administration in mice. To be noted: sc. The procedure, abridged: (§2)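 Female CF-1 mice (~20 g) were infected ip with 0.5 mL of an 18-h BHI culture of E. coli Juhl in 5% hog gastric mucin at 100× LD50. The LD50 had been set beforehand by 10-fold dilutions and Reed-Muench. Compound in water or dilute NaOH was given sc or po, split equally at 1 and 5 h post-infection. Groups of 10 mice got ≥3 doses, with 10 untreated controls. ED50 was calculated from day-6 cumulative mortality by trimmed Logit.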

Assay [10] has as its system Escherichia coli. Kind of assay: Compound was evaluated for inhibitory activity against Escherichia coli Juhl (in vivo). The conditions noted are these: in the assay text read “in vitro” for “in vivo”.
For assay [11], the system named is Mus musculus. Kind of assay: In vivo inhibitory activity of teh compound against Escherichia coli Juhl after peroral administration in mice. To be noted: po. In outline: as §2
Assay [12] has as its system Mus musculus. The assay can be described thus: In vivo inhibitory activity against Escherichia coli Juhl after peroral administration in mice. The conditions noted are these: po. The procedure, abridged:
as §2

Where [13] appears, read: Escherichia coli, read-out: MIC.

Converted amounts (≈) assume the structure as drawn.

As for `CN1CCN(c2cc3c(cc2F)c(=O)c(C(=O)O)cn3-c2ccc3c(c2)OCO3)CC1`, the MIC was found to be 1.56 µg/mL (≈ 3.67 µM) in [1]; 0.78 µg/mL (≈ 1.83 µM) with Staphylococcus aureus [2]; 0.78 µg/mL (≈ 1.83 µM) against Acinetobacter; 6.2 µg/mL (≈ 14.6 µM) against Pseudomonas aeruginosa [3]; 0.78 µg/mL (≈ 1.83 µM) against Klebsiella aerogenes; 0.2 µg/mL (≈ 0.47 µM) with Klebsiella pneumoniae. In addition, the MIC was found to be 6.2 µg/mL (≈ 14.6 µM) against Pseudomonas aeruginosa [4]; 50 µg/mL (≈ 118 µM) against Enterococcus faecium [5]; 12.5 µg/mL (≈ 29.4 µM) in the assay on Streptococcus pyogenes; 0.78 µg/mL (≈ 1.83 µM) in the assay with Escherichia coli [6] (setting [13]); 0.78 µg/mL (≈ 1.83 µM) in the assay on Staphylococcus aureus [7].
For `CN(C)C1CCN(c2cc3c(cc2F)c(=O)c(C(=O)O)cn3-c2ccc(F)cc2)C1` (stereo not drawn), the MIC in assay [1] was found to be 0.39 µg/mL (≈ 0.943 µM); against Staphylococcus aureus [2] it was 0.39 µg/mL (≈ 0.943 µM); in the assay with Acinetobacter it was 0.78 µg/mL (≈ 1.89 µM); with Pseudomonas aeruginosa [3], 25 µg/mL (≈ 60.5 µM); against Enterococcus faecium [8], 25 µg/mL (≈ 60.5 µM); in the assay with Klebsiella aerogenes, 0.78 µg/mL (≈ 1.89 µM). For the same molecule, the MIC against Klebsiella pneumoniae was found to be 0.2 µg/mL (≈ 0.484 µM); against Pseudomonas aeruginosa [4], 12.5 µg/mL (≈ 30.2 µM); against Streptococcus pyogenes, 3.1 µg/mL (≈ 7.5 µM); in the assay with Escherichia coli [6] (setting [13]), 0.39 µg/mL (≈ 0.943 µM); in the assay on Staphylococcus aureus [7] it was 0.39 µg/mL (≈ 0.943 µM).
Regarding `O=C(O)c1cn(-c2ccc(F)cc2)c2cc(N3CCCCC3)c(F)cc2c1=O`, the MIC in assay [1] came out at 0.39 µg/mL (≈ 1.01 µM); with Staphylococcus aureus [2], 0.2 µg/mL (≈ 0.52 µM); in the assay on Acinetobacter, 1.56 µg/mL (≈ 4.06 µM); in the assay with Pseudomonas aeruginosa [3] it was 6.2 µg/mL (≈ 16.1 µM); against Enterococcus faecium [8], 3.1 µg/mL (≈ 8.06 µM); with Klebsiella aerogenes, 3.1 µg/mL (≈ 8.06 µM). Moreover, the MIC came out at 1.56 µg/mL (≈ 4.06 µM) against Klebsiella pneumoniae; 6.2 µg/mL (≈ 16.1 µM) against Pseudomonas aeruginosa [4]; 1.56 µg/mL (≈ 4.06 µM) in the assay on Streptococcus pyogenes; 1.56 µg/mL (≈ 4.06 µM) in the assay on Escherichia coli [6] (setting [13]); 0.2 µg/mL (≈ 0.52 µM) against Staphylococcus aureus [7].
As for `O=C(O)c1cn(-c2ccc(F)cc2)c2cc(N3CCCNCC3)c(F)cc2c1=O`, the minimal inhibitory concentration (MIC) in [1] is 1.56 µg/mL (≈ 3.91 µM); in the assay on Staphylococcus aureus [2], 0.78 µg/mL (≈ 1.95 µM); against Acinetobacter, 1.56 µg/mL (≈ 3.91 µM); in the assay with Pseudomonas aeruginosa [3], 1.56 µg/mL (≈ 3.91 µM); in the assay on Enterococcus faecium [8], 12.5 µg/mL (≈ 31.3 µM); against Klebsiella aerogenes, 0.39 µg/mL (≈ 0.976 µM). Further, the MIC was found to be 0.1 µg/mL (≈ 0.25 µM) in the assay on Klebsiella pneumoniae; 3.1 µg/mL (≈ 7.76 µM) against Pseudomonas aeruginosa [4]; 6.2 µg/mL (≈ 15.5 µM) against Streptococcus pyogenes; 0.2 µg/mL (≈ 0.501 µM) with Escherichia coli [6] (setting [13]); 0.78 µg/mL (≈ 1.95 µM) against Staphylococcus aureus [7].
As to `CN1CCN(c2cc3c(cc2F)c(=O)c(C(=O)O)cn3-c2ccc(O)cc2)CC1`, the minimal inhibitory concentration (MIC) in [1] is 0.2 µg/mL (≈ 0.503 µM); against Staphylococcus aureus [2], 0.1 µg/mL (≈ 0.252 µM); in the assay on Acinetobacter it was 0.39 µg/mL (≈ 0.981 µM); in the assay with Pseudomonas aeruginosa [3] it was 0.39 µg/mL (≈ 0.981 µM); in the assay on Enterococcus faecium [8], 0.39 µg/mL (≈ 0.981 µM); in the assay with Klebsiella aerogenes, 0.2 µg/mL (≈ 0.503 µM). The MIC came to 0.05 µg/mL (≈ 0.126 µM) in the assay on Klebsiella pneumoniae; 0.39 µg/mL (≈ 0.981 µM) in the assay with Pseudomonas aeruginosa [4]; 0.2 µg/mL (≈ 0.503 µM) against Streptococcus pyogenes; 0.1 µg/mL (≈ 0.252 µM) in the assay on Escherichia coli [6] (setting [13]); 0.05 µg/mL (≈ 0.126 µM) against Staphylococcus aureus [7].
For `O=C(O)c1cn(-c2ccc(F)cc2)c2cc(N3CCNCC3)c(F)cc2c1=O` [SARAFLOXACIN], the MIC worked out at 0.39 µg/mL (≈ 1.01 µM) in assay [1]; 0.2 µg/mL (≈ 0.519 µM) with Staphylococcus aureus [2]; 0.05 µg/mL (≈ 0.13 µM) in the assay on Escherichia coli [10]; 0.2 µg/mL (≈ 0.519 µM) against Acinetobacter; 0.39 µg/mL (≈ 1.01 µM) with Pseudomonas aeruginosa [3]; 1.56 µg/mL (≈ 4.05 µM) against Enterococcus faecium [8]. In addition, the MIC in the assay with Klebsiella aerogenes was determined as 0.2 µg/mL (≈ 0.519 µM); in the assay with Klebsiella pneumoniae, 0.02 µg/mL (≈ 0.0519 µM); against Pseudomonas aeruginosa [4], 0.39 µg/mL (≈ 1.01 µM); in the assay on Streptococcus pyogenes, 0.78 µg/mL (≈ 2.02 µM); in the assay on Escherichia coli [6] (setting [13]), 0.05 µg/mL (≈ 0.13 µM); with Staphylococcus aureus [7], 0.2 µg/mL (≈ 0.519 µM). The ED50 in the assay on Mus musculus [9] came to 0.6 mg/kg; in the assay on Mus musculus [11] it was 4.3 mg/kg.
Consider `CCn1cc(C(=O)O)c(=O)c2cc(F)c(N3CCNCC3)cc21` [NORFLOXACIN], for which the minimum inhibitory concentration (MIC) in [1] worked out at 1.56 µg/mL (≈ 4.89 µM); against Staphylococcus aureus [2], 0.78 µg/mL (≈ 2.44 µM); against Acinetobacter, 6.2 µg/mL (≈ 19.4 µM); against Pseudomonas aeruginosa [3], 0.39 µg/mL (≈ 1.22 µM); with Enterococcus faecium [8] it was 0.78 µg/mL (≈ 2.44 µM); in the assay on Klebsiella aerogenes, 0.2 µg/mL (≈ 0.626 µM). Further, the minimal inhibitory concentration (MIC) came out at 0.1 µg/mL (≈ 0.313 µM) in the assay on Klebsiella pneumoniae; 0.39 µg/mL (≈ 1.22 µM) against Pseudomonas aeruginosa [4]; 3.1 µg/mL (≈ 9.71 µM) in the assay on Streptococcus pyogenes; 0.1 µg/mL (≈ 0.313 µM) in the assay on Escherichia coli [6]; 0.1 µg/mL (≈ 0.313 µM) with Escherichia coli [6] (setting [13]); 0.78 µg/mL (≈ 2.44 µM) in the assay on Staphylococcus aureus [7]. Also, the results for the 50% effective dose (ED50) with Mus musculus [12] and in the assay with Mus musculus [9] were 15.1 mg/kg and 0.6 mg/kg, respectively.

For orientation: MIC means the lowest concentration found to suppress growth. The term ED50 denotes the dose that gives a 50% effect, or the effect in half of the subjects.

The record behind these values is ChEMBL document CHEMBL1122831, “Synthesis and structure-activity relationships of novel arylfluoroquinolone antibacterial agents” (1985).
